In brackets after ≈: the same amount, converted by molar mass.

Consider 8 compounds from ChEMBL document CHEMBL1154876, “Synthesis and antimicrobial studies on novel sulfonamides containing 4-azidomethyl coumarin” (2010).

Type in all cases: functional
In one assay the test system is Pseudomonas aeruginosa. The assay can be described thus: Antibacterial activity against Pseudomonas aeruginosa MTCC 1034 after 18 hrs by broth microdilution method. The note with it: MTCC 1034, 18 h. On the technique in general: In broth dilution the organism is exposed to a series of concentrations in liquid medium.
Another assay concerns Aspergillus niger. The assay can be described thus: Antifungal activity against Aspergillus niger after 48 to 72 hrs by broth microdilution method. In a few lines: (§1)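 Test compounds were prepared as 10 mg/ml DMSO stocks and serially diluted twofold in Sabouraud's dextrose broth over 500, 250, 125, 62.5, 31.25, 16, 8, 4, 2 and 1, alongside fluconazole as reference. Plates were inoculated with 1–5 × 10⁴ cfu/ml and held at 25 °C for 48–72 h. The MIC was the lowest concentration showing no visible growth.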

A further assay relates to Staphylococcus aureus. The assay can be described thus: Antibacterial activity against Staphylococcus aureus MTCC 3160 after 18 hrs by broth microdilution method. The note with it: MTCC 3160, 18 h.
The next assay relates to Aspergillus fumigatus. The assay can be described thus: Antifungal activity against Aspergillus fumigatus after 48 to 72 hrs by broth microdilution method. In a few lines:
as §1

The next assay deals with Mucor. The assay can be described thus: Antifungal activity against Mucor fuscus after 48 to 72 hrs by broth micro dilution method. In a few lines: as §1
A further assay concerns Bacillus subtilis. The assay can be described thus: Antibacterial activity against Bacillus subtilis MTCC 297 after 18 hrs by broth microdilution method. As to conditions: MTCC 297, 18 h.
A further assay deals with Candida albicans. The assay can be described thus: Antifungal activity against Candida albicans after 48 to 72 hrs by broth microdilution method. An outline of the steps:
as §1

The subject of another assay is Enterococcus faecalis. The assay can be described thus: Antibacterial activity against Streptococcus faecalis MTCC 3382 after 18 hrs by broth microdilution method. As to conditions: MTCC 3382, 18 h.
A further assay has as its system Penicillium chrysogenum. The assay can be described thus: Antifungal activity against Penicillium chrysogenum after 48 to 72 hrs by broth microdilution method. An outline of the steps:
as §1

The subject of the next assay is Fusarium oxysporum. The assay can be described thus: Antifungal activity against Fusarium oxysporum after 48 to 72 hrs by broth microdilution method. An outline of the steps:
as §1

A further assay has as its system Klebsiella pneumoniae. The assay can be described thus: Antibacterial activity against Klebsiella pneumoniae MTCC 3384 after 18 hrs by broth microdilution method. The note with it: MTCC 3384, 18 h.
For another assay, the system named is Escherichia coli. The assay can be described thus: Antibacterial activity against Escherichia coli MTCC 1089 after 18 hrs by broth microdilution method. The note with it: MTCC 1089, 18 h.

For `Cc1cc2oc(=O)cc(CBr)c2cc1S(=O)(=O)Cl`, the MIC with Pseudomonas aeruginosa came out at 125 µg/mL (≈ 356 µM); against Aspergillus niger, 4 µg/mL (≈ 11.4 µM); in the assay on Staphylococcus aureus, 16 µg/mL (≈ 45.5 µM); with Aspergillus fumigatus it was 4 µg/mL (≈ 11.4 µM); against Mucor, 1 µg/mL (≈ 2.84 µM); in the assay on Bacillus subtilis it was 16 µg/mL (≈ 45.5 µM). In addition, the MIC came to 8 µg/mL (≈ 22.8 µM) in the assay with Candida albicans; 16 µg/mL (≈ 45.5 µM) in the assay with Enterococcus faecalis; 1 µg/mL (≈ 2.84 µM) against Penicillium chrysogenum; 1 µg/mL (≈ 2.84 µM) in the assay with Fusarium oxysporum; 125 µg/mL (≈ 356 µM) with Klebsiella pneumoniae; 125 µg/mL (≈ 356 µM) with Escherichia coli.

On to `Cc1cc2oc(=O)cc(CN=[N+]=[N-])c2cc1S(=O)(=O)Cl`, for which the MIC stood at 125 µg/mL (≈ 398 µM) in the assay with Pseudomonas aeruginosa; 8 µg/mL (≈ 25.5 µM) with Aspergillus niger; 4 µg/mL (≈ 12.8 µM) in the assay with Staphylococcus aureus; 8 µg/mL (≈ 25.5 µM) with Aspergillus fumigatus; 2 µg/mL (≈ 6.38 µM) with Mucor; 31.2 µg/mL (≈ 99.6 µM) against Bacillus subtilis. The MIC in the assay with Candida albicans turned out to be 8 µg/mL (≈ 25.5 µM); against Enterococcus faecalis it was 31.2 µg/mL (≈ 99.6 µM); in the assay on Penicillium chrysogenum, 4 µg/mL (≈ 12.8 µM); in the assay with Fusarium oxysporum, 2 µg/mL (≈ 6.38 µM); in the assay on Klebsiella pneumoniae it was 125 µg/mL (≈ 398 µM); in the assay with Escherichia coli, 125 µg/mL (≈ 398 µM).

As to `Cc1cc2oc(=O)cc(CN=[N+]=[N-])c2cc1S(=O)(=O)Nc1ccccc1`, the MIC with Pseudomonas aeruginosa was 125 µg/mL (≈ 337 µM); against Aspergillus niger it was 8 µg/mL (≈ 21.6 µM); against Staphylococcus aureus, 4 µg/mL (≈ 10.8 µM); against Aspergillus fumigatus it was 8 µg/mL (≈ 21.6 µM); against Mucor, 4 µg/mL (≈ 10.8 µM); against Bacillus subtilis it was 31.2 µg/mL (≈ 84.4 µM). Besides, the minimal inhibitory concentration (MIC) is 16 µg/mL (≈ 43.2 µM) against Candida albicans; 31.2 µg/mL (≈ 84.4 µM) against Enterococcus faecalis; 2 µg/mL (≈ 5.4 µM) with Penicillium chrysogenum; 4 µg/mL (≈ 10.8 µM) with Fusarium oxysporum; 125 µg/mL (≈ 337 µM) with Klebsiella pneumoniae; 125 µg/mL (≈ 337 µM) with Escherichia coli.

With `Cc1cccc(NS(=O)(=O)c2cc3c(CN=[N+]=[N-])cc(=O)oc3cc2C)c1`, the MIC against Pseudomonas aeruginosa came out at 2 µg/mL (≈ 5.2 µM); against Aspergillus niger, 1 µg/mL (≈ 2.6 µM); in the assay with Staphylococcus aureus, 16 µg/mL (≈ 41.6 µM); against Aspergillus fumigatus it was 8 µg/mL (≈ 20.8 µM); in the assay on Mucor, 62.5 µg/mL (≈ 163 µM); in the assay on Bacillus subtilis it was 16 µg/mL (≈ 41.6 µM). For the same compound, the minimal inhibitory concentration (MIC) against Candida albicans is 4 µg/mL (≈ 10.4 µM); with Enterococcus faecalis, 250 µg/mL (≈ 650 µM); against Penicillium chrysogenum, 8 µg/mL (≈ 20.8 µM); with Fusarium oxysporum it was 125 µg/mL (≈ 325 µM); in the assay on Klebsiella pneumoniae it was 4 µg/mL (≈ 10.4 µM); with Escherichia coli it was above 500 µg/mL.

As for `Cc1ccc(NS(=O)(=O)c2cc3c(CN=[N+]=[N-])cc(=O)oc3cc2C)cc1`, the minimum inhibitory concentration (MIC) in the assay on Pseudomonas aeruginosa came out at 125 µg/mL (≈ 325 µM); against Aspergillus niger, 4 µg/mL (≈ 10.4 µM); in the assay with Staphylococcus aureus it was 16 µg/mL (≈ 41.6 µM); with Aspergillus fumigatus, 16 µg/mL (≈ 41.6 µM); in the assay with Mucor, 62.5 µg/mL (≈ 163 µM); in the assay on Bacillus subtilis, 8 µg/mL (≈ 20.8 µM). The MIC against Candida albicans was 1 µg/mL (≈ 2.6 µM); against Enterococcus faecalis it was 16 µg/mL (≈ 41.6 µM); in the assay with Penicillium chrysogenum, 16 µg/mL (≈ 41.6 µM); against Fusarium oxysporum it was 1 µg/mL (≈ 2.6 µM); against Klebsiella pneumoniae it was 1 µg/mL (≈ 2.6 µM); against Escherichia coli, above 500 µg/mL.

Consider `Cc1ccc(NS(=O)(=O)c2cc3c(CN=[N+]=[N-])cc(=O)oc3cc2C)cc1C`, for which the MIC against Pseudomonas aeruginosa came to 125 µg/mL (≈ 314 µM); against Aspergillus niger, 4 µg/mL (≈ 10 µM); with Staphylococcus aureus it was 4 µg/mL (≈ 10 µM); against Aspergillus fumigatus it was 8 µg/mL (≈ 20.1 µM); with Mucor it was 1 µg/mL (≈ 2.51 µM); against Bacillus subtilis, 31.2 µg/mL (≈ 78.4 µM). In addition, the minimum inhibitory concentration (MIC) is 8 µg/mL (≈ 20.1 µM) in the assay with Candida albicans; 8 µg/mL (≈ 20.1 µM) against Enterococcus faecalis; 2 µg/mL (≈ 5.02 µM) in the assay on Penicillium chrysogenum; 1 µg/mL (≈ 2.51 µM) in the assay on Fusarium oxysporum; 125 µg/mL (≈ 314 µM) against Klebsiella pneumoniae; 125 µg/mL (≈ 314 µM) in the assay on Escherichia coli.

Take `O=C(O)c1cn(C2CC2)c2cc(N3CCNCC3)c(F)cc2c1=O` [CIPROFLOXACIN]: the MIC in the assay with Pseudomonas aeruginosa, in the assay on Staphylococcus aureus, in the assay with Bacillus subtilis, against Enterococcus faecalis and in the assay on Klebsiella pneumoniae was 1 µg/mL (≈ 3.02 µM) each time.

Turning to `OC(Cn1cncn1)(Cn1cncn1)c1ccc(F)cc1F` [FLUCONAZOLE], the MIC against Aspergillus niger, against Aspergillus fumigatus, against Mucor, in the assay with Candida albicans, in the assay with Penicillium chrysogenum and against Fusarium oxysporum was 8 µg/mL (≈ 26.1 µM) throughout.

As usually defined, the MIC is the least concentration at which growth counts as inhibited. A higher MIC goes with a less susceptible organism.
